From ChEMBL document CHEMBL3352143, “Cytotoxic and anti-inflammatory prenylated benzoylphloroglucinols and xanthones from the twigs of Garcinia esculenta” (J Nat Prod, 2014) come the findings set out here.

The test system of one assay is HepG2. Briefly: Cytotoxicity against human HepG2 cells by MTT assay. The assay is classed as functional, cell-based. An outline of the steps: (§1)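 MTT viability read-out, run in parallel on human HepG2 (hepatocellular carcinoma), MCF-7 and MDA-MB-231 (breast adenocarcinoma) cancer lines and HL-7702 normal human hepatic cells. Paclitaxel was the positive control, and results are expressed as IC50.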
For orientation: Tetrazolium assays rely on reduction of a dye to a coloured formazan, in cell work by metabolically active cells.

The subject of the next assay is MCF7. Briefly: Cytotoxicity against human MCF7 cells by MTT assay. In kind it is functional, cell-based. An outline of the steps:
as §1

In another assay the test system is MDA-MB-231. Briefly: Cytotoxicity against human MDA-MB-231 cells by MTT assay. The assay is classed as functional, cell-based. The method, boiled down: as §1
Assay [1] can be described thus: Cytotoxicity against human HL7702 cells by MTT assay. The assay is classed as cell-based. Conditions: L02. The method, boiled down: as §1
The next assay deals with RAW264.7. Briefly: Anti-inflammatory activity in mouse RAW264.7 cells assessed as inhibition of IFN-gamma plus LPS-induced NO production. In kind it is functional, cell-based. The method, boiled down:
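Murine macrophage RAW264.7 cells stimulated with IFN-γ plus LPS; NO output quantified as nitrite in the medium. Indomethacin served as positive control, and results are expressed as IC50.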

As usually defined, the IC50 is the concentration that gives 50% inhibition. Consider `C=C(C)C(C[C@H](O)C(=C)C)C[C@@]12C[C@@H](CC=C(C)C)C(C)(C)[C@@](CC=C(C)C)(C(=O)C(C(=O)c3ccc(O)c(O)c3)=C1O)C2=O` (stereo not given in full), for which the IC50 in the assay with HepG2 is over 10 µM; with MCF7, over 10 µM; with MDA-MB-231, over 10 µM; in assay [1], over 10 µM; in the assay on RAW264.7, 29.1 µM.

On to `C=C(C)C(O)C[C@H](C[C@]12C[C@@H](CC=C(C)C)C(C)(C)[C@](CC=C(C)C)(C1=O)c1oc3cc(O)c(O)cc3c(=O)c1C2=O)C(=C)C` (stereo not given in full), for which the IC50 with HepG2 is over 10 µM; in the assay with MCF7 it was over 10 µM; in the assay on MDA-MB-231 it was over 10 µM; in assay [1], over 10 µM; in the assay with RAW264.7, 12.9 µM.

As to `C=C(C)C(O)C[C@H](C[C@@]12C[C@@H](CC=C(C)C)C(C)(C)[C@@](CC=C(C)C)(C(=O)C(C(=O)c3ccc(O)c(O)c3)=C1O)C2=O)C(=C)C` (stereo not given in full) [GARCIMULTIFLORONE E], the IC50 was over 10 µM in the assay with HepG2; 9.8 µM with MCF7; over 10 µM with MDA-MB-231; over 10 µM in assay [1]; 1.1 µM with RAW264.7.

In the case of `CC(C)=CC[C@H]1C[C@@]23C[C@H](CC=C(C)C)C(C)(C)[C@@](CC=C(C)C)(C(=O)C(OC(=O)c4ccc(O)c(O)c4)=C2OC1(C)C)C3=O`, the IC50 in the assay with HepG2 is over 10 µM; with MCF7 it was over 10 µM; with MDA-MB-231, over 10 µM; in assay [1], over 10 µM; in the assay with RAW264.7, 39.1 µM.

With `O=c1c2cc(O)c(O)cc2oc2cc(O)cc(O)c12`, the half-inhibitory concentration (IC50) with HepG2 is over 10 µM; in the assay with MCF7, over 10 µM; with MDA-MB-231, over 10 µM; in assay [1] it was over 10 µM; in the assay on RAW264.7 it was 43 µM.

On to `C=C(C)C(CC=C(C)C)C[C@@]12C[C@H]3[C@@H](C=C(C)C)[C@@](C(=O)c4ccc(O)c(O)c4)(C1=O)C(=O)[C@@](CC=C(C)C)(C2=O)C3(C)C` (stereo not given in full), for which the IC50 with HepG2 is over 10 µM; with MCF7 it was over 10 µM; with MDA-MB-231, 9.1 µM; in assay [1] it was over 10 µM; with RAW264.7, over 50 µM.

For the molecule `C=C(C)[C@H](CC=C(C)C)C[C@@]12C[C@@H](CC=C(C)C)C(C)(C)[C@@](CC=C(C)C)(C(=O)C(C(=O)c3ccc(O)c(O)c3)=C1O)C2=O` [GUTTIFERONE F], the concentration for half-maximal inhibition (IC50) was over 10 µM with HepG2; over 10 µM with MCF7; 7.9 µM in the assay on MDA-MB-231; 9.6 µM in assay [1]; 14.1 µM in the assay with RAW264.7.

On to `CC(C)=CCc1c(O)cc2oc3ccc(O)cc3c(=O)c2c1O`, for which the half-maximal inhibitory concentration (IC50) is over 10 µM in the assay with HepG2; over 10 µM in the assay with MCF7; over 10 µM in the assay on MDA-MB-231; over 10 µM in assay [1]; 21.3 µM in the assay with RAW264.7.

Consider `CC(C)=CCc1c(O)cc(O)c2oc3cc(O)cc(O)c3c(=O)c12`, for which the 50% inhibitory concentration (IC50) in the assay on HepG2 was over 10 µM; in the assay on MCF7, over 10 µM; in the assay with MDA-MB-231 it was over 10 µM; in assay [1], over 10 µM; in the assay with RAW264.7, 6.4 µM.

Regarding `CC1(C)Oc2cc3oc4ccc(O)cc4c(=O)c3c(O)c2CC1O` (stereo not given), the IC50 was over 10 µM with HepG2; over 10 µM in the assay with MCF7; over 10 µM in the assay on MDA-MB-231; over 10 µM in assay [1]; 15.9 µM with RAW264.7.

As for `CC(C)=CC[C@H]1C[C@@]23C[C@@H](CC=C(C)C)C(C)(C)[C@@](CC=C(C)C)(C(=O)C(C(=O)c4ccc(O)c(O)c4)=C2OC1(C)C)C3=O` [CAMBOGIN], the 50% inhibitory concentration (IC50) in the assay on HepG2 turned out to be 7.3 µM; in the assay on MCF7, 4.8 µM; in the assay on MDA-MB-231, 5.7 µM; in assay [1], 9.3 µM; in the assay on RAW264.7, 19.2 µM.

For `C=C(C)C(CC=C(C)C)C[C@]12C[C@H](CC=C(C)C)C(C)(C)[C@](CC=C(C)C)(C(=O)c3c1oc1cc(O)c(O)cc1c3=O)C2=O` (stereo not given in full), the IC50 is over 10 µM in the assay with HepG2; over 10 µM with MCF7; over 10 µM with MDA-MB-231; over 10 µM in assay [1]; 17 µM with RAW264.7.

Regarding `CC(C)=CCc1c(O)cc2oc3cc(O)c(O)c(CC=C(C)C)c3c(=O)c2c1O`, the IC50 was over 10 µM in the assay with HepG2; over 10 µM with MCF7; 6.6 µM with MDA-MB-231; over 10 µM in assay [1]; over 50 µM with RAW264.7.

Consider `CC1(C)C=Cc2c(c(O)cc3oc4cc(O)cc(O)c4c(=O)c23)O1` [TOXYLOXANTHONE B], for which the IC50 is over 10 µM in the assay with HepG2; over 10 µM with MCF7; over 10 µM with MDA-MB-231; over 10 µM in assay [1]; over 50 µM with RAW264.7.

Take `C=C(C)[C@@H]1C[C@]23C[C@H](CC=C(C)C)C(C)(C)[C@](CC=C(C)C)(C(=O)C(C(=O)c4ccc(O)c(O)c4)=C2O[C@H]1C=C(C)C)C3=O` [GARCINIALIPTONE B]: the concentration for half-maximal inhibition (IC50) with HepG2 is over 10 µM; with MCF7 it was over 10 µM; in the assay on MDA-MB-231 it was over 10 µM; in assay [1] it was over 10 µM; in the assay on RAW264.7, 21.3 µM.

As to `CC1(C)C=Cc2c(cc3oc4ccc(O)cc4c(=O)c3c2O)O1`, the concentration for half-maximal inhibition (IC50) with HepG2 is over 10 µM; in the assay on MCF7, over 10 µM; in the assay on MDA-MB-231, 6.1 µM; in assay [1], 6.6 µM; in the assay on RAW264.7, over 50 µM.

With `CC1(C)CCc2c(c(O)cc3oc4cc(O)cc(O)c4c(=O)c23)O1` [HYPERXANTHONE E], the 50% inhibitory concentration (IC50) in the assay on HepG2 was over 10 µM; in the assay on MCF7, over 10 µM; with MDA-MB-231, over 10 µM; in assay [1] it was over 10 µM; in the assay on RAW264.7 it was 4 µM.

Turning to `CC(=O)O[C@H]1C(=O)[C@@]2(C)[C@H]([C@H](OC(=O)c3ccccc3)[C@]3(O)C[C@H](OC(=O)[C@H](O)[C@@H](NC(=O)c4ccccc4)c4ccccc4)C(C)=C1C3(C)C)[C@]1(OC(C)=O)CO[C@@H]1C[C@@H]2O` [PACLITAXEL], the 50% inhibitory concentration (IC50) in the assay with HepG2 amounted to 0.0046 µM; in the assay with MCF7, 0.0015 µM; in the assay on MDA-MB-231 it was 0.0082 µM; in assay [1], 1.1 µM.

Regarding `CC1=C[C@H]2c3c(c(O)c(O)c4oc5cc(O)cc(O)c5c(=O)c34)[C@H](c3cc(O)c(O)c4oc5cc(O)cc(O)c5c(=O)c34)[C@H]2C(C)(C)C1`, the IC50 with HepG2 is over 10 µM; with MCF7, over 10 µM; in the assay with MDA-MB-231, over 10 µM; in assay [1], over 10 µM; in the assay on RAW264.7 it was 41.9 µM.

For the molecule `COc1ccc2c(c1)c(CC(=O)O)c(C)n2C(=O)c1ccc(Cl)cc1` [INDOMETHACIN], the concentration for half-maximal inhibition (IC50) with RAW264.7 was 3.9 µM.

As to `C=C(C)C(CC=C(C)C)C[C@@]12C[C@@H](C[C@H](O)C(C)(C)OC)C(C)(C)[C@@](CC=C(C)C)(C(=O)C(C(=O)c3ccc(O)c(O)c3)=C1O)C2=O` (stereo not given in full), the IC50 is over 10 µM in the assay with HepG2; over 10 µM in the assay with MCF7; over 10 µM in the assay on MDA-MB-231; over 10 µM in assay [1]; 24.9 µM with RAW264.7.

For the molecule `C=C(C)C(C[C@@H](O)C(=C)C)C[C@@]12C[C@@H](CC=C(C)C)C(C)(C)[C@@](CC=C(C)C)(C(=O)C(C(=O)c3ccc(O)c(O)c3)=C1O)C2=O` (stereo not given in full), the IC50 in the assay on HepG2 was over 10 µM; in the assay with MCF7 it was over 10 µM; with MDA-MB-231, over 10 µM; in assay [1], over 10 µM; in the assay on RAW264.7 it was 19.1 µM.

For the molecule `CC(C)=CCc1cc(O)c(O)c2oc3cc4c(c(O)c3c(=O)c12)C=CC(C)(C)O4`, the IC50 with HepG2 is over 10 µM; in the assay with MCF7, over 10 µM; in the assay on MDA-MB-231, over 10 µM; in assay [1], over 10 µM; with RAW264.7, over 50 µM.
